Data set [1] has as its system Mycobacterium tuberculosis. In words: Antimycobacterial activity against wild-type Mycobacterium tuberculosis H37Rv ATCC 27294 after 16 to 18 days by BACTEC 7H12B microdilution method. The data set is classed as functional. (Dilution methods test growth across graded concentrations, often in twofold steps.)
The target in data set [2] is DNA gyrase subunit A/DNA gyrase subunit B (Mycobacterium tuberculosis (strain ATCC 25618 / H37Rv), UniProt P9WG45+P9WG47). In words: Inhibition of Mycobacterium tuberculosis H37Rv DNA gyrase holoenzyme-mediated supercoiling of pBR322 DNA after 90 mins by agarose gel electrophoresis.
Data set [3] can be described thus: Octanol-sodium phosphate buffer partition coefficient, log D of the compound at 10 mM at pH 7.4 by shake-flask method. The data set is classed as physicochemical.
The target of data set [4] is Voltage-gated inwardly rectifying potassium channel KCNH2 (Homo sapiens, UniProt Q12809). Put plainly: Inhibition of human ERG by patch clamp electrophysiological analysis. Background: In patch-clamp work, channel activity is measured electrically.
Data set [5] can be described thus: Apparent permeability from apical to basolateral side in human Caco2 cells. The data set is classed as ADME, cell-based. Conditions: Caco-2.
A short description of data set [6]: Apparent permeability from basolateral to apical side in human Caco2 cells. Conditions: Caco-2. The data set is classed as ADME, cell-based.
Data set [7] in a line: Clearance in rat at 40 mg/kg, po and 5 mg/kg, iv by LC-MS/MS analysis. The data set is classed as ADME, organism-based. Conditions: in vivo. In a few lines: (§1)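 Rats were dosed with the 5% dextrose (pH 4−5) formulation, 5 mg/kg iv and 40 mg/kg po. Plasma was precipitated with acetonitrile and analysed by LC−MS/MS with a carbamazepine internal standard. Parameters were derived by noncompartmental analysis.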

Data set [8] in a line: Oral bioavailability in rat at 40 mg/kg by LC-MS/MS analysis. The data set is classed as ADME, organism-based. As to conditions: in vivo. In short, it runs like this: as §1
Data set [9] concerns Mycobacterium tuberculosis. In words: Bactericidal activity against Mycobacterium tuberculosis infected in human THP1 cells at 1 ug/ml for 7 days. The data set is classed as functional, THP-1. In short, it runs like this: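 Adherent THP-1 macrophages infected with Mtb were exposed to compound at 1 μg/mL for 7 days at 37 °C. Kill was expressed as log reduction versus the untreated control.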

A further data set has as its target DNA gyrase subunit B (Mycobacterium smegmatis, UniProt P0C559). Put plainly: Inhibition of Mycobacterium smegmatis DNA gyrase-B ATPase activity. Also noted: species or system Mycolicibacterium smegmatis.
The test system of data set [10] is Mycobacterium tuberculosis. Put plainly: Antimycobacterial activity against Mycobacterium tuberculosis clinical isolates after 2 to 4 weeks by BACTEC 460 radiometric assay. The data set is classed as functional.
Data set [11] relates to Mycobacterium tuberculosis. Put plainly: Antimycobacterial activity against Mycobacterium tuberculosis infected in aminobenzotriazole-pretreated BALB/c mouse acute tuberculosis model assessed as reduction in bacterial burden at 80 to 160 mg/kg, po bid for 20 days. The data set is classed as functional, organism-based. In short, it runs like this:
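Aerosol-infected BALB/c mice in BSL3, three per group. Treatment began 3 days (acute) or 4 weeks (chronic) after infection. ABT 100 mg/kg po in water was given 2 h before oral gavage of compound in 5% dextrose (pH 4−5 with acetic acid), 10 mL/kg, twice daily at 8 h intervals. Courses were 20 days (7 days/week) or 8 weeks (6 days/week). Lung homogenates were plated on 7H11 for cfu.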

Data set [12] can be described thus: Fraction unbound in aminobenzotriazole-pretreated BALB/c mouse plasma infected with Mycobacterium tuberculosis by LC-MS/MS analysis. The data set is classed as ADME, cell-free.
Data set [13] can be described thus: Ratio of fAUC in aminobenzotriazole-pretreated Mycobacterium tuberculosis infected BALB/c mouse at 80 mg/kg, po to MIC for wild-type Mycobacterium tuberculosis H37Rv ATCC 27294. In a few lines:
(§2)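 PK was measured in infected, ABT-pretreated mice during efficacy dosing (oral, 5% dextrose pH 4−5) on day 18 or 19. Saphenous blood was taken at 5, 15 and 30 min and 1, 2, 4 and 6 h. Plasma was precipitated with acetonitrile and analysed by LC−MS/MS. AUC came from noncompartmental analysis; free AUC/MIC and %free T>MIC used the unbound fraction and MIC.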

In the next data set the test system is Mus musculus. In words: fT>MIC in BALB/c mouse infected with Mycobacterium tuberculosis at 80 mg/kg, po. In short, it runs like this: as §2
Data set [14] has as its system Mycobacterium tuberculosis. Put plainly: Bactericidal activity against Mycobacterium tuberculosis H37Rv after 10 days by time kill assay. The data set is classed as functional, organism-based. In a few lines:
(§3)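 Time-kill in 7H9 broth with 0.2% glycerol, 0.05% Tween 80 and 10% ADC. Serial 2-fold dilutions were added to ~3 × 10^7 cfu/mL H37Rv at 37 °C. Aliquots were plated on 7H11 at days 0, 3, 7 and 10, and plates were incubated up to 28 days at 37 °C, 5% CO2, humidified. Results are given as log10 cfu per concentration.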

In data set [15] the test system is Mycobacterium tuberculosis. In words: Bactericidal activity against Mycobacterium tuberculosis H37Rv at 0.01 to 2 ug/ml by time kill assay. The data set is classed as functional, organism-based. As to conditions: TDE = time-dependent effect. In short, it runs like this:
as §3

Data set [16] deals with Mycobacterium tuberculosis. In words: Bactericidal activity against Mycobacterium tuberculosis H37Rv assessed as reduction in log10CFU at 0.01 to 2 ug/ml after 10 days by time kill assay. The data set is classed as functional. In a few lines: as §3

Molecules are shown by their SMILES. Converted amounts (≈) assume the structure as drawn. The source made the active and inactive calls.

For orientation: MIC means the smallest concentration in the dilution series that meets the test's criterion for growth inhibition. By IC50 is commonly meant the concentration at which inhibition is half-maximal. Read a low IC50 as greater potency. Broadly, the logD is lipophilicity at a set pH, counting ionised and neutral species. Read a low logD as lower lipophilicity. The term Papp A→B denotes how fast a substance crosses the layer from the apical side. Broadly, the Papp B→A is how fast a substance crosses the layer from the basolateral side. The term bioavailability denotes the share of a dose that reaches the circulation, judged against a reference dose that is usually intravenous. A word on the MIC90: it is an inhibitory concentration at the 90% level, which refers to growth in some studies and to a panel of isolates in others. Low readings indicate higher susceptibility, high ones lower susceptibility. The term fraction unbound denotes free concentration divided by total concentration.

Sequence of DNA gyrase subunit A/DNA gyrase subunit B (P9WG45 whole entry): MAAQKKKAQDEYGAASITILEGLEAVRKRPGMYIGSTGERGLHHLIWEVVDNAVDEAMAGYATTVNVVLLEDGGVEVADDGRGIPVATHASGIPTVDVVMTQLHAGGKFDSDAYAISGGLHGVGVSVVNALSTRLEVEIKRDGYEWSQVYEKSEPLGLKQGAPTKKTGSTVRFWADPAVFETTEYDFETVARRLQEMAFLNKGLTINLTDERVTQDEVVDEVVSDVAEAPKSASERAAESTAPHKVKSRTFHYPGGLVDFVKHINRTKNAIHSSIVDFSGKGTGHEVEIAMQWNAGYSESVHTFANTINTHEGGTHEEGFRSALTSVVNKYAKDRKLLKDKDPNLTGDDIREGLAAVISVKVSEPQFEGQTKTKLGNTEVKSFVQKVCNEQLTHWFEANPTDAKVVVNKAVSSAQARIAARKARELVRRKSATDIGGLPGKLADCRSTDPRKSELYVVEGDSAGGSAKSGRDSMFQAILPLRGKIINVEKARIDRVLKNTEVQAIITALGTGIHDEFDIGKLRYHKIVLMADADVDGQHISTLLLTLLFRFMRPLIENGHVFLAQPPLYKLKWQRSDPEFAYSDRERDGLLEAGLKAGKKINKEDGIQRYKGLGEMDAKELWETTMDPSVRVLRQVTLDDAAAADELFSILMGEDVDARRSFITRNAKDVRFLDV
Sequence of DNA gyrase subunit A/DNA gyrase subunit B (P9WG47 whole entry): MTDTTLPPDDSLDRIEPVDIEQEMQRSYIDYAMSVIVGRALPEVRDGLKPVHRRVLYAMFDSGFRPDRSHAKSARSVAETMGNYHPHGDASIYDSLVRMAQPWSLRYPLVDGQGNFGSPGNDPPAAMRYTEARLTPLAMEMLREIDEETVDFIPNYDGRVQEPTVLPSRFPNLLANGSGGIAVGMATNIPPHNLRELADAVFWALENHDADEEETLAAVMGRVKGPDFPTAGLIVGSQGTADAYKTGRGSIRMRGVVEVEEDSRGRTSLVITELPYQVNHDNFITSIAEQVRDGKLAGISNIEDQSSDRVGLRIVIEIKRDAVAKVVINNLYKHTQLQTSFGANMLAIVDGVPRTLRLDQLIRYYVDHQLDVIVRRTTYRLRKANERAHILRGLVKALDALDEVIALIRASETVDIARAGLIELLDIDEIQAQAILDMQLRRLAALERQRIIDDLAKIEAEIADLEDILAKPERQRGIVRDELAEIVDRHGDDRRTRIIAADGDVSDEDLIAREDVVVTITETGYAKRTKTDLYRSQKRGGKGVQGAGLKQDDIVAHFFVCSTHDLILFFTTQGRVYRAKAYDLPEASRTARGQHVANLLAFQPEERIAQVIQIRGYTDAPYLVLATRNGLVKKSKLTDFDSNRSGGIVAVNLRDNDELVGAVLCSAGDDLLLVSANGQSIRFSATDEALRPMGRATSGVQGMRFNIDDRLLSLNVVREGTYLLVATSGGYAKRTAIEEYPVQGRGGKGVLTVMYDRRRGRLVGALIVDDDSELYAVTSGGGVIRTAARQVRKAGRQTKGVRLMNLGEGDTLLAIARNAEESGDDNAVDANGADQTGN
Sequence of Voltage-gated inwardly rectifying potassium channel KCNH2 (Q12809 whole entry): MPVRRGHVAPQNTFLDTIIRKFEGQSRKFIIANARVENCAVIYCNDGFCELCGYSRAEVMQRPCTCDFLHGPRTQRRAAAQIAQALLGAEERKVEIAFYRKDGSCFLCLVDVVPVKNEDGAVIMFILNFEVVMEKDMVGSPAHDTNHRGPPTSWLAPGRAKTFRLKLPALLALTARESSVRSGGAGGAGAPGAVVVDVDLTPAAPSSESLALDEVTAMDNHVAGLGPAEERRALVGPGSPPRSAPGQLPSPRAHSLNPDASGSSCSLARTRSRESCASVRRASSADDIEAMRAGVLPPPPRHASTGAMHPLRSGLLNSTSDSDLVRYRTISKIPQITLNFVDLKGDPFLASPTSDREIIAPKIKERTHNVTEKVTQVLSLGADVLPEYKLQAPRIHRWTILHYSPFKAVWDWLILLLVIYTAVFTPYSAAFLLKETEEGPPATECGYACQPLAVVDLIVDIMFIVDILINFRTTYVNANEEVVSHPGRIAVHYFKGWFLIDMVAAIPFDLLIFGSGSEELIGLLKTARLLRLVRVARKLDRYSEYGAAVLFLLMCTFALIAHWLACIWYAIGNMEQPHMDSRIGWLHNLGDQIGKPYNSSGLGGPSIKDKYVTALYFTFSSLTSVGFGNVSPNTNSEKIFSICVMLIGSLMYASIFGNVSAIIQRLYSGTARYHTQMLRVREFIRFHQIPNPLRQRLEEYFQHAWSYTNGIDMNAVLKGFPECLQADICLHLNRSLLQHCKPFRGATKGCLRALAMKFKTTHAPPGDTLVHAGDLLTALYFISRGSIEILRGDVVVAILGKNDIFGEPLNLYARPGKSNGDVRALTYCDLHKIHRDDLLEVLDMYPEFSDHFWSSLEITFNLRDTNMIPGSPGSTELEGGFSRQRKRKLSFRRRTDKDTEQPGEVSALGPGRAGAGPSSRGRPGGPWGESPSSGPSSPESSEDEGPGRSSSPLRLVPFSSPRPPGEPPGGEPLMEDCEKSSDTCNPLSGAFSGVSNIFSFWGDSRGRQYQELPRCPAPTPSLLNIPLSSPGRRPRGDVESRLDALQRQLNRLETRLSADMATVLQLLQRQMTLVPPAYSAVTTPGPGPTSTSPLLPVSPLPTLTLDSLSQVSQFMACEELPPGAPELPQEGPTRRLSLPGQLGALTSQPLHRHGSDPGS
Sequence of DNA gyrase subunit B (P0C559 whole entry): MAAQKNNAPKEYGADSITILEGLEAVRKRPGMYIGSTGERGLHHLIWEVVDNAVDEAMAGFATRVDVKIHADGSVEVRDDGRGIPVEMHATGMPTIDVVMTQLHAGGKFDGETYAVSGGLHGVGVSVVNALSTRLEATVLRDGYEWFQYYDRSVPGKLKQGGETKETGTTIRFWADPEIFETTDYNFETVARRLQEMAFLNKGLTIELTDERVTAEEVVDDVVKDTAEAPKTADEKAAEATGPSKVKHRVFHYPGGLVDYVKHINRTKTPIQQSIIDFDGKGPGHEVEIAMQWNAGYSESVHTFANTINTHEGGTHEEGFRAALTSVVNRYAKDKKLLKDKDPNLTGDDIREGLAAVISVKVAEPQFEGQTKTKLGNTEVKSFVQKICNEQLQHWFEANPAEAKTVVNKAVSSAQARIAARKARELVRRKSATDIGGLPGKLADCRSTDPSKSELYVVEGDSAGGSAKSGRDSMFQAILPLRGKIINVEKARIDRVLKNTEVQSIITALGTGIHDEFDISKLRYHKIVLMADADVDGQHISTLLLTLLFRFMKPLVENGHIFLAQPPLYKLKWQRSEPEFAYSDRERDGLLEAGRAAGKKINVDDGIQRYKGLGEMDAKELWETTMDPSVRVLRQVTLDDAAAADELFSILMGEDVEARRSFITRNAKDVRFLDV

In turn, `COc1cnc2ccc(=O)n(CCN3CC[C@@H](NCc4cnc(C)c(C#N)c4)[C@@H](F)C3)c2c1` displayed an MIC in [1] of 0.06 µg/mL (≈ 0.133 µM). Besides, the half-maximal inhibitory concentration (IC50) in data set [2] came out at 0.25 µM; in [4], 90 µM. For the same compound, the logD at 10000 µM in [3] was determined as 1.29. Moreover, the apical-to-basolateral permeability (Papp A→B) in [5] is 13.6 ×10⁻⁶ cm/s. Besides, the Papp B→A in [6] turned out to be 7.4 ×10⁻⁶ cm/s. This compound also showed a clearance in data set [7] of 42 mL/min/kg. Also, the bioavailability in [8] stood at 52%. This compound also came in with an LCK in data set [9] of 1.3.

`COc1cnc2ccc(=O)n(CCN3CCC(NC(=O)c4cnc(C)c(C#N)c4)CC3)c2c1` yielded an MIC in [1] of 0.13 µg/mL (≈ 0.291 µM). Moreover, in data set [3], the pH-dependent lipophilicity (logD) at 10000 µM came out at 1.4. Further, in data set [4], half-maximal inhibition (IC50) required 74 µM. Also, the Papp A→B in data set [5] was 4.2 ×10⁻⁶ cm/s. The basolateral-to-apical permeability (Papp B→A) in data set [6] is 13 ×10⁻⁶ cm/s.

`Cc1nc(CNC2CCN(CCn3c(=O)ccc4ccc(C#N)cc43)CC2)ccc1C#N`: the minimal inhibitory concentration (MIC) in [1] is over 16 µg/mL. Further, the values for the half-inhibitory concentration (IC50) (in data set [2]; on DNA gyrase subunit B; in [4]) were over 100 µM, over 100 µM and 5.3 µM, respectively. In data set [3], this compound returned a logD at 10000 µM of 1.1. Moreover, in data set [5], the Papp A→B was determined as 17.1 ×10⁻⁶ cm/s. Moreover, the basolateral-to-apical permeability (Papp B→A) in data set [6] stood at 9.1 ×10⁻⁶ cm/s.

With `COc1cnc2ccc(=O)n(CCN3CC[C@@H](NCc4ccc5c(n4)NC(=O)CO5)[C@@H](F)C3)c2c1`, in data set [1], the MIC stood at 0.03 µg/mL (≈ 0.0622 µM). In addition, the logD at 10000 µM in data set [3] was determined as 0.64. Besides, the Papp A→B in data set [5] is 4.1 ×10⁻⁶ cm/s. Also, in data set [6], the Papp B→A is 10.8 ×10⁻⁶ cm/s.

With `NNC(=O)c1ccncc1` [ISONIAZID], the MIC in [1] amounted to 0.06 µg/mL (≈ 0.438 µM).

In data set [10], `CC1COc2c(N3CCN(C)CC3)c(F)cc3c(=O)c(C(=O)O)cn1c23` (stereo unspecified) [OFLOXACIN] registered an MIC90 of over 8 µg/mL. Also, the lowest concentration to inhibit growth in [1] (MIC) was 0.5 µg/mL (≈ 1.38 µM).

For the compound `COc1ccc2c(ccc(=O)n2CCN2CCC(NCc3cnc(C)c(C#N)c3)CC2)n1`, inhibition of growth in data set [1] (MIC) required 4 µg/mL (≈ 9.25 µM). The compound also showed an IC50 in [4] of 10 µM.

Consider `COc1ccc2ncc(=O)n(CCN3CCC(NCc4cnc(C)c(C#N)c4)CC3)c2n1`, for which the minimum inhibitory concentration (MIC) in [1] is 0.13 µg/mL (≈ 0.3 µM). The compound further yielded a pH-dependent lipophilicity (logD) at 10000 µM in data set [3] of 1.65. The compound further had a half-inhibitory concentration (IC50) in data set [4] of 13 µM.

In data set [1], `Cc1ncc(CNC2CCN(CCn3c(=O)ccc4ncc(F)cc43)CC2)cc1C#N` came in with a minimal inhibitory concentration (MIC) of 0.25 µg/mL (≈ 0.595 µM). The compound further showed a pH-dependent lipophilicity (logD) at 10000 µM in [3] of 0.81. Besides, in [4], half-maximal inhibition (IC50) was put at 69 µM. Besides, the Papp A→B in data set [5] was determined as 18 ×10⁻⁶ cm/s. Besides, in data set [6], the Papp B→A is 9.8 ×10⁻⁶ cm/s.

`N#Cc1ccc2ccc(=O)n(CCN3CCC(NCc4cc5c(cn4)OCCO5)CC3)c2c1` returned an MIC in data set [1] of 2 µg/mL (≈ 4.49 µM). Besides, the half-inhibitory concentration (IC50) in data set [2] was 1.05 µM; at DNA gyrase subunit B it was over 100 µM. The same compound returned a pH-dependent lipophilicity (logD) at 10000 µM in data set [3] of 0.7. In addition, the Papp A→B in [5] came to 1.9 ×10⁻⁶ cm/s. The basolateral-to-apical permeability (Papp B→A) in data set [6] came out at 38.3 ×10⁻⁶ cm/s.

The compound `COc1cc(C#N)c2ccc(=O)n(CCN3CCC(NCc4cnc(C)c(C#N)c4)CC3)c2c1` registered an MIC in [1] of 0.01 µg/mL (≈ 0.0219 µM). The IC50 in data set [2] amounted to 0.065 µM; in data set [4], 2.5 µM. Besides, the logD at 10000 µM in data set [3] came to 1.86. Also, the apparent permeability from apical to basolateral (Papp A→B) in data set [5] was determined as 10 ×10⁻⁶ cm/s. In [6], the Papp B→A was 4.7 ×10⁻⁶ cm/s. Also, the clearance in data set [7] turned out to be 10 mL/min/kg. In data set [8], this compound displayed a bioavailability of 59%.

As for `COc1cnc2ccc(=O)n(CCN3CCC(NCc4cnc(OC)c(C#N)c4)CC3)c2c1`, the minimal inhibitory concentration (MIC) in data set [1] stood at 0.06 µg/mL (≈ 0.134 µM). This compound displayed a pH-dependent lipophilicity (logD) at 10000 µM in [3] of 1.2. Also, half-maximal inhibition in data set [4] (IC50) was put at 12 µM. Further, the Papp A→B in data set [5] is 13 ×10⁻⁶ cm/s. Further, the Papp B→A in data set [6] turned out to be 9 ×10⁻⁶ cm/s.

Take `O=C1COc2ccc(CN[C@H]3CCN(CCn4c(=O)ccc5ncc(F)cc54)C[C@H]3F)nc2N1`: the outcome in [11] was Active. In addition, the fraction unbound in data set [12] is 0.44. Further, the fAUC/MIC in [13] is listed as 175. Also, the “fT>MIC” value with Mus musculus is reported as 58%. It took 0.13 µg/mL (≈ 0.276 µM) to inhibit growth in [1] (MIC). Also, the IC50 in [2] turned out to be 0.24 µM. The compound further gave a log distribution coefficient (logD) at 10000 µM in [3] of 0.47. In data set [5], the Papp A→B came to 8.1 ×10⁻⁶ cm/s. Also, in data set [6], the basolateral-to-apical permeability (Papp B→A) is 12.3 ×10⁻⁶ cm/s. The same compound yielded a clearance in data set [7] of 63 mL/min/kg. In addition, the bioavailability in data set [8] is over 100%. For the same compound, the Activity result in data set [14] is “Dose-dependent effect”; in data set [15], “tde”. The log10cfu in [16] is over 3.

The values above are taken from ChEMBL document CHEMBL3286091, “Novel N-linked aminopiperidine-based gyrase inhibitors with improved hERG and in vivo efficacy against Mycobacterium tuberculosis” (J Med Chem, 2014).
